Measurements: ChEMBL document CHEMBL4308840, “Identification of the First Synthetic Allosteric Modulator of the CB2 Receptors and Evidence of Its Efficacy for Neuropathic Pain Relief” (2018)
Activity calls are given as the source filed them.

Assays:
[1] = target: Cannabinoid receptor 1 (Homo sapiens) (UniProt P21554); assay: Positive allosteric modulation of human CB1R expressed in CHO cell membranes assessed as increase in [3H]CP55940 binding at 10 uM after 60 mins by liquid scintillation spectrometric method
Mus musculus [2] = assay: Antinociceptive activity in CD-1 albino mouse model of oxaliplatin-induced neuropathic pain assessed as increase in licking latency at 5 to 10 mg/kg, po treated on day 15 post oxaliplatin treatment and measured at 30 to 60 mins post dose by cold plate test; assay type: functional, organism-based
Method in brief: (§1)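 Male CD-1 mice (22–25 g) received oxaliplatin 2.4 mg kg-1 i.p. in 5% glucose on days 1-2, 5-9 and 12-14; controls got vehicle. On day 15, a single oral dose in 1% carboxymethylcellulose was given. Cold plate held at 4 °C; latency to first hind-paw licking recorded, 60 s cut-off, at 15, 30, 45, 60 and 75 min. n=16 mice over 2 sets; one-way ANOVA with Bonferroni.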

[3] = target: Cannabinoid receptor 1 (Homo sapiens) (UniProt P21554); assay: Positive allosteric modulation of human CB1R expressed in CHO cell membranes assessed as increase in [3H]CP55940 binding up to 1 uM after 60 mins by liquid scintillation spectrometric method relative to control
[4] = target: Cannabinoid receptor 2 (Homo sapiens) (UniProt P34972); assay: Positive allosteric modulation of human CB2R expressed in CHO cell membranes assessed as decrease in [3H]CP55940 dissociation at 100 nM up to 2 hrs by liquid scintillation spectrometric method
Method in brief: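 Human CB2R CHO membranes (50 µg protein) were used for [3H]CP55940 dissociation in Tris buffer with 0.1% BSA, pH 7.4, with or without 100 nM test compound. Dissociation followed 0.5–120 min at 25 °C; filtration and scintillation counting. Nonspecific binding taken with 1 µM unlabelled ligand. Four experiments in duplicate.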

Mus musculus [5] = assay: (§2) Antinociceptive activity in CD-1 albino mouse model of oxaliplatin-induced neuropathic pain assessed as increase in licking latency at 20 mg/kg, po treated 15 mins after CB2R antagonist SR144528 treatment on day 15 post oxaliplatin treatment and measured up to 75 mins post dose by cold plate test; assay type: functional, organism-based
Method in brief: (§3)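 Male CD-1 mice on day 15 after oxaliplatin (2.4 mg kg-1 i.p., days 1-2, 5-9, 12-14) received the selective antagonist i.p., then the oral test dose. Cold plate at 4 °C with 60 s cut-off, licking latency read 15, 30, 45, 60 and 75 min post dose. 16 mice in 2 sets; ANOVA with Bonferroni.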

[6] = target: Cannabinoid receptor 2 (Homo sapiens) (UniProt P34972); assay: Positive allosteric modulation of human CB2R expressed in CHO cell membranes assessed as increase in AEA-stimulated [35S]GTPgammaS binding at 100 nM after 90 mins by liquid scintillation counting method; assay type: functional
Method in brief: (§4)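 Membranes (1 mg/ml) from CHO cells stably expressing human CB1R or CB2R. Incubated with 0.1 nM [35S]GTPγS and 30 µM GDP in 50 mM Tris, 10 mM MgCl2, 100 mM NaCl, 0.2 mM EDTA, 1 mM DTT, pH 7.4, 0.1% DMSO, 30 °C for 90 min. Filtered on GF/B; scintillation counting. Duplicates; six experiments for CB1R, twelve for CB2R with CP55940.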

[7] = target: Cannabinoid receptor 2 (Homo sapiens) (UniProt P34972); assay: Positive allosteric modulation of human CB2R expressed in CHO cell membranes assessed as increase in 2-AG-stimulated [35S]GTPgammaS binding at 100 nM after 90 mins by liquid scintillation counting method; assay type: functional; method in brief: as §4
[8] = target: Cannabinoid receptor 1 (Homo sapiens) (UniProt P21554); assay: Allosteric modulation of human CB1R expressed in CHO cell membranes assessed as effect on CP55940-stimulated [35S]GTPgammaS binding at 100 nM after 90 mins by liquid scintillation counting method; assay type: functional; method in brief: as §4
[9] = target: Cannabinoid receptor 2 (Homo sapiens) (UniProt P34972); assay: Inhibition of [35S]GTPgammaS binding to human CB2R expressed in CHO cell membranes at 100 nM after 90 mins by liquid scintillation counting method; assay type: functional; method in brief: as §4
[10] = target: Cannabinoid receptor 2 (Homo sapiens) (UniProt P34972); assay: Positive allosteric modulation of human CB2R expressed in CHO cell membranes assessed as increase in [3H]CP55940 binding after 60 mins by liquid scintillation spectrometric method
Method in brief: (§5)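 Membranes (50 µg protein) from CHO cells stably expressing human CB1R or CB2R, incubated with 0.7 nM [3H]CP55940 in 50 mM Tris binding buffer with 0.1% BSA, pH 7.4, at 37 °C for 60 min. Vehicle 0.1% DMSO. Ended with ice-cold buffer and vacuum filtration through GF/B filters, then liquid scintillation counting. Specific binding is total minus binding with 1 µM unlabelled CP55940. Six independent experiments, each in duplicate.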

Mus musculus [11] = assay: Antinociceptive activity in CD-1 albino mouse model of oxaliplatin-induced neuropathic pain assessed as licking latency time at 20 mg/kg, po treated on day 15 post oxaliplatin treatment and measured at 60 mins post dose by cold plate test (reference value: 9.7 +/- 0.9 secs); assay type: functional; method in brief: as §1
[12] = target: Cannabinoid receptor 1 (Homo sapiens) (UniProt P21554); assay: Positive allosteric modulation of human CB1R expressed in CHO cell membranes assessed as increase in [3H]CP55940 binding at 100 nM after 60 mins by liquid scintillation spectrometric method; method in brief: as §5
[13] = target: Cannabinoid receptor 2 (Homo sapiens) (UniProt P34972); assay: Positive allosteric modulation of human CB2R expressed in CHO cell membranes assessed as increase in CP55940-stimulated [35S]GTPgammaS binding at 100 nM after 90 mins by liquid scintillation counting method; assay type: functional; method in brief: as §4
Mus musculus [14] = assay: Antinociceptive activity in CD-1 albino mouse model of oxaliplatin-induced neuropathic pain assessed as licking latency time at 20 mg/kg, po treated on day 15 post oxaliplatin treatment and measured up to 15 mins post dose by cold plate test (reference value: 9.7 +/- 0.9 secs); assay type: functional; method in brief: as §1
Mus musculus [15] = assay: Antinociceptive activity in CD-1 albino mouse model of oxaliplatin-induced neuropathic pain assessed as increase in licking latency at 20 mg/kg, po treated 15 mins after CB1R antagonist SR141716A treatment on day 15 post oxaliplatin treatment and measured up to 75 mins post dose by cold plate test; assay type: functional, organism-based; method in brief: as §3
[16] = target: T1, Monoglyceride lipase (Homo sapiens) (UniProt Q99685); assay: Inhibition of recombinant human MAGL at <10 uM using 4-NPA as substrate after 30 mins by colorimetric method
T1 sequence (whole entry): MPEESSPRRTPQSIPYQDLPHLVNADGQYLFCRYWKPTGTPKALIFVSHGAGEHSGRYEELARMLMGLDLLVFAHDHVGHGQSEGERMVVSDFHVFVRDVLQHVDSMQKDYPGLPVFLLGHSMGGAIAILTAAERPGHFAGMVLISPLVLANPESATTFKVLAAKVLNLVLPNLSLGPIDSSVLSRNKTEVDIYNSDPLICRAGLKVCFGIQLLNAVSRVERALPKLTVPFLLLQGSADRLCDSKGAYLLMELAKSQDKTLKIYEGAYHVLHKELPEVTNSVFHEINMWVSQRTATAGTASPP
Method in brief: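 Human recombinant MAGL, 11 ng/well, with 100 µM (final) 4-nitrophenylacetate in 10 mM Tris pH 7.2, 1 mM EDTA, 0.1 mg/ml BSA, at room temperature for 30 min. 4-Nitrophenol release read at 405 nm. Controls were no-compound and no-enzyme reactions.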

[17] = target: Cannabinoid receptor 2 (Homo sapiens) (UniProt P34972); assay: Stimulation of [35S]GTPgammaS binding to human CB2R expressed in CHO cell membranes at 100 nM after 90 mins by liquid scintillation counting method; assay type: functional; method in brief: as §4
Mus musculus [18] = assay: as §2, with “1 to 10” for “20”, “MAGL inhibitor trans-(1-(1-(1H-1,2,4-Triazole-1-carbonyl)piperidin-4-yl)-4-benzo[d][1,3]dioxol-5-yl)-3-(4-fluorophenyl)azetidin-2-one” for “CB2R antagonist SR144528”; assay type: functional
Method in brief: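 Oxaliplatin model in male CD-1 mice: 2.4 mg kg-1 i.p. in 5% glucose on days 1-2, 5-9 and 12-14, tested day 15. MAGL inhibitor F 1 mg kg-1 p.o. was combined with oral test dosing, both in 1% carboxymethylcellulose. Cold plate latency at 4 °C, 60 s cut-off, read 15–75 min after dosing. 16 mice over 2 sets; ANOVA/Bonferroni; synergy by Chou-Talalay combination index.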

[19] = target: Cannabinoid receptor 1 (Homo sapiens) (UniProt P21554); assay: Displacement of [3H]CP55940 from human CB1R expressed in CHO cell membranes at 100 nM after 60 mins by liquid scintillation spectrometric method; method in brief: as §5

Cannabinoid receptor 2 (Homo sapiens), sequence (P34972 whole entry): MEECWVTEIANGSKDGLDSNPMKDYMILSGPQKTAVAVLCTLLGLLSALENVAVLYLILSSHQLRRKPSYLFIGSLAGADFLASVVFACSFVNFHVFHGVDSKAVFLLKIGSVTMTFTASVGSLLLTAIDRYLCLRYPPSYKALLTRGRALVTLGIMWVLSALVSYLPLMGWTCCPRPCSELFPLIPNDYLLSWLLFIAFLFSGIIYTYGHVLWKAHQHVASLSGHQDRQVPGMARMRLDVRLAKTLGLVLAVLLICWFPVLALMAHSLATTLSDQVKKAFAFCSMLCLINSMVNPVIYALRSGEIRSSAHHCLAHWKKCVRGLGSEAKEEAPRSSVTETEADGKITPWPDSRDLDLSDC
Cannabinoid receptor 1 (Homo sapiens), sequence (P21554 whole entry): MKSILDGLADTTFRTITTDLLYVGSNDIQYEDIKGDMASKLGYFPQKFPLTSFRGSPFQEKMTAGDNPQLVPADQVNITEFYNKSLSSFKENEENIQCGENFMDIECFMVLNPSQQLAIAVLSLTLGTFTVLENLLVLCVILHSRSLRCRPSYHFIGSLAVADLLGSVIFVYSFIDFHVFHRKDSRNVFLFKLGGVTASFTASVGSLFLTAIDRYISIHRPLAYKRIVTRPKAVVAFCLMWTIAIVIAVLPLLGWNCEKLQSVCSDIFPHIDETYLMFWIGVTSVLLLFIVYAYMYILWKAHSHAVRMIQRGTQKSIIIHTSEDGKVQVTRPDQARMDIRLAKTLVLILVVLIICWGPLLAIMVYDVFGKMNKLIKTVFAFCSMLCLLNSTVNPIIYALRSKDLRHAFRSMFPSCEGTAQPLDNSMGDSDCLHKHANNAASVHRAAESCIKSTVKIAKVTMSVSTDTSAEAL

Row | Activity [10] | Activity [12] | inhibition [19] | Structure (SMILES) | also measured
1 | inactive | Active | – | Cc1c(-c2ccccc2)cn(Cc2ccc(F)cc2)c(=O)c1NC(=O)C1CCCCCC1 | –
2 | inactive | Active | – | COc1ccc(-c2cn(Cc3ccc(F)cc3)c(=O)c(NC(=O)C3CCCCCC3)c2C)cc1 | –
3 | inactive | Active | – | Cc1c(Cl)cn(Cc2ccc(F)cc2)c(=O)c1NC(=O)C1CCCCCC1 | –
4 | inactive | Active | – | Cc1c(F)cc(NC(=O)C2CCCCCC2)c(=O)n1Cc1ccc(F)cc1 | –
5 | inactive | Active | – | Cc1c(Br)cc(NC(=O)C2CCCCCC2)c(=O)n1Cc1ccc(F)cc1 | –
6 | inactive | – | Active | Cc1c(Cl)cc(NC(=O)C2CCCCCC2)c(=O)n1Cc1ccc(F)cc1 | –
7 | inactive | – | Active | Cc1ccn(Cc2ccc(F)cc2)c(=O)c1NC(=O)C1CCCCCC1 | –
8 | inactive | – | Active | Cc1c(Br)c[nH]c(=O)c1NC(=O)C1CCCCCC1 | –
9 | inactive | – | Active | Cc1ccc(NC(=O)C2CCCCCC2)c(=O)n1Cc1ccc(F)cc1 | –
10 | inactive | Active | – | COc1ccc(-c2cc(NC(=O)C3CCCCCC3)c(=O)n(Cc3ccc(F)cc3)c2C)cc1 | –
11 | Active | Active | – | O=C(Nc1c(O)c(Br)cn(Cc2ccc(F)cc2)c1=O)C1CCCCCC1 | –
12 | inactive | Active | – | Cc1c(-c2ccccc2)cc(NC(=O)C2CCCCCC2)c(=O)n1Cc1ccc(F)cc1 | –

Row | Structure (SMILES) | Activity [10] | Activity [12] | inhibition [19] | also measured
13 | Cc1c(Br)cn(Cc2ccc(F)cc2)c(=O)c1NC(=O)C1CCCCCC1 | Active | Active | – | Activity [1]: inactive; Activity (Mus musculus [2]): Active; Activity [3]: 40%; Activity [4]: Active; Activity (Mus musculus [5]): inactive; Activity [6]: inactive; Activity [7]: Active; Activity [8]: inactive; inhibition [9]: inactive; Time (Mus musculus [11]): 0.75 min; Activity [13]: Active; Time (Mus musculus [14]): 0.5 min; Activity (Mus musculus [15]): Active; inhibition [16]: inactive; Activity [17]: inactive; CI (Mus musculus [18]): 0.2012
